ChEMBL document CHEMBL1126647, “Fluorine-18-labeled progestin ketals: synthesis and target tissue uptake selectivity of potential imaging agents for receptor-positive breast tumors” (J Med Chem, 1993)

Key:
Format in all cases: functional, tissue-based
[1] = biological target: T1, Progesterone receptor (Rattus norvegicus) (UniProt Q63449); assay: Tissue distribution in blood 1 hr after [18F]4 injection into estrogen-primed immature rats at normal dose
T1 sequence (whole entry): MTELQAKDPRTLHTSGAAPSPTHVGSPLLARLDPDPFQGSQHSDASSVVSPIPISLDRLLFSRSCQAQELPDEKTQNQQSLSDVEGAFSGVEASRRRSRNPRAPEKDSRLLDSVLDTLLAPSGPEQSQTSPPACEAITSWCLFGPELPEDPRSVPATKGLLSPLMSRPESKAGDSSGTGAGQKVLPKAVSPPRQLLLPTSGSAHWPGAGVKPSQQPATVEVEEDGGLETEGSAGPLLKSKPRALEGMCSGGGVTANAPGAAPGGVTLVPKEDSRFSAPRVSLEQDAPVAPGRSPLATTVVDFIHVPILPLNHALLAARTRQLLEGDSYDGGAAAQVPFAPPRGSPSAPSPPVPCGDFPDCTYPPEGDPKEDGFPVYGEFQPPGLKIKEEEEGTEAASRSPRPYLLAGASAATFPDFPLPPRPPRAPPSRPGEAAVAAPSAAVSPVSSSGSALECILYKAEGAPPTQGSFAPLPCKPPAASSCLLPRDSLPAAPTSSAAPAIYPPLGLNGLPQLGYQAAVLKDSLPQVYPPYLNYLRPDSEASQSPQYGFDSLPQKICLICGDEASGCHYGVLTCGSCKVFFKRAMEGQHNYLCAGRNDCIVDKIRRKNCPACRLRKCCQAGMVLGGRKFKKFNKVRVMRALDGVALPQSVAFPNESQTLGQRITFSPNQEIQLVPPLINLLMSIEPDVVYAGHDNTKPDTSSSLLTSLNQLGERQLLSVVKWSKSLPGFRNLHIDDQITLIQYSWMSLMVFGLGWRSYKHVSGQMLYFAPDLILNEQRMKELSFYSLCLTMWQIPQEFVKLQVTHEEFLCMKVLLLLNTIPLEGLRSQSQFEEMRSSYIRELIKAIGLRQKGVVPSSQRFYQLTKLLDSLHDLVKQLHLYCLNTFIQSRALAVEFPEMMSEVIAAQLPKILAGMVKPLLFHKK
Summary of the method: (§1)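 Female Sprague-Dawley rats, 23 days old, primed with estradiol 5 μg s.c. in 20% ethanol/sunflower oil on two days and used 24 h later. Under ether, they received 51 μCi tracer (30 Ci/mmol) iv via the tail vein in 0.1 mL 10% ethanol/saline. Killed by decapitation at 1 h; tissues weighed and gamma-counted. Results as %ID/g or tissue ratios, mean ± SD, n = 5.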

[2] = biological target: T1, Progesterone receptor (Rattus norvegicus); assay: Tissue distribution in fat 1 hr after [18F]4 injection into estrogen-primed immature rats at low dose; settings: Adipose tissue
Summary of the method: (§2)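 Estrogen-primed immature female Sprague-Dawley rats (estradiol 5 μg s.c. daily ×2, used 24 h later) were given a reduced tracer dose of 30 μCi in 0.04 mL 10% ethanol/saline, tail vein iv, under ether. Decapitated at 1 h; organs weighed and gamma-counted. Results as %ID/g or uterus/tissue ratio, mean ± SD, n = 5.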

[3] = biological target: T1, Progesterone receptor (Rattus norvegicus); assay: Tissue distribution in uterus 1 hr after [18F]-4 injection into estrogen-primed immature rats co-injected with uterin uptake blocker (ORG 2058)
Summary of the method: (§3)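 Blocking group: estrogen-primed immature female Sprague-Dawley rats (estradiol 5 μg s.c. ×2 days, used 24 h later). ORG 2058 18 μg was co-injected with the tracer dose iv via tail vein, 0.2 mL injection volume in 10% ethanol/saline. Killed 1 h later; tissues weighed and gamma-counted. Results as %ID/g or ratios, mean ± SD, n = 5.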

[4] = biological target: T1, Progesterone receptor (Rattus norvegicus); assay: Tissue distribution in blood 1 hr after [18F]4 injection into estrogen-primed immature rats at low dose; summary of the method: as §2
[5] = biological target: T1, Progesterone receptor (Rattus norvegicus); assay: Tissue distribution in bone 1 hr after [18F]-4 injection into estrogen-primed immature rats co-injected with uterine uptake blocker (ORG 2058); settings: Bone element; summary of the method: as §3
[6] = biological target: T1, Progesterone receptor (Rattus norvegicus); assay: Tissue distribution in uterus/muscle 1 hr after [18F]4 injection into estrogen-primed immature rats at normal dose; summary of the method: as §1
[7] = biological target: T1, Progesterone receptor (Rattus norvegicus); assay: Tissue distribution in uterus/blood 1 hr after [18F]4 injection into estrogen-primed immature rats co-injected with uterine uptake blocker (ORG 2058); summary of the method: as §3
[8] = biological target: T1, Progesterone receptor (Rattus norvegicus); assay: Tissue distribution in uterus 3 hr after [18F]4 injection into estrogen-primed immature rats
Summary of the method: (§4)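 Immature female Sprague-Dawley rats, estradiol-primed (5 μg s.c. in 20% ethanol/sunflower oil, two successive days, used 24 h later). Tracer (30 Ci/mmol) in 10% ethanol/saline was injected iv into the tail vein under ether anesthesia. Animals were decapitated 3 h postinjection; organs weighed and gamma-counted. %ID/g, mean ± SD, n = 5.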

[9] = biological target: T1, Progesterone receptor (Rattus norvegicus); assay: Tissue distribution in uterus/muscle 1 hr after [18F]4 injection into estrogen-primed immature rats co-injected ORG 2058 (uterine uptake blocker); summary of the method: as §3
[10] = biological target: T1, Progesterone receptor (Rattus norvegicus); assay: Tissue distribution in bone 1 hr after [18F]4 injection into estrogen-primed immature rats at normal dose; settings: Bone element; summary of the method: as §1
[11] = biological target: T1, Progesterone receptor (Rattus norvegicus); assay: Tissue distribution in liver 1 hr after [18F]4 injection into estrogen-primed immature rats at normal dose; summary of the method: as §1
[12] = biological target: T1, Progesterone receptor (Rattus norvegicus); assay: Tissue distribution in kidney 1 hr after [18F]4 injection into estrogen-primed immature rats at low dose; summary of the method: as §2
[13] = biological target: T1, Progesterone receptor (Rattus norvegicus); assay: Tissue distribution in ovaries 1 hr after [18F]4 injection into estrogen-primed immature rats at low dose; settings: Female gonad; summary of the method: as §2
[14] = biological target: T1, Progesterone receptor (Rattus norvegicus); assay: Tissue distribution in uterus 1 hr after [18F]4 injection into estrogen-primed immature rats at low dose; summary of the method: as §2
[15] = biological target: T1, Progesterone receptor (Rattus norvegicus); assay: Tissue distribution in fat 1 hr after [18F]4 injection into estrogen-primed immature rats co-injected with uterine uptake blocker (ORG 2058); settings: Adipose tissue; summary of the method: as §3
[16] = biological target: T1, Progesterone receptor (Rattus norvegicus); assay: Tissue distribution in ovaries 1 hr after [18F]4 injection into estrogen-primed immature rats at normal dose; settings: Female gonad; summary of the method: as §1
[17] = biological target: T1, Progesterone receptor (Rattus norvegicus); assay: Tissue distribution in lung 1 hr after [18F]4 injection into estrogen-primed immature rats co-injected with uterine uptake blocker (ORG 2058); summary of the method: as §3
[18] = biological target: T1, Progesterone receptor (Rattus norvegicus); assay: Tissue distribution in kidney 1 hr after [18F]4 injection into estrogen-primed immature rats co-injected with uterine uptake blocker ([…]); summary of the method: as §3
[19] = biological target: T1, Progesterone receptor (Rattus norvegicus); assay: Tissue distribution in lung 1 hr after [18F]4 injection into estrogen-primed immature rats at normal dose; summary of the method: as §1
[20] = biological target: T1, Progesterone receptor (Rattus norvegicus); assay: Tissue distribution in blood 3 hr after [18F]-4 injection into estrogen-primed immature rats; summary of the method: as §4
[21] = biological target: T1, Progesterone receptor (Rattus norvegicus); assay: Tissue distribution in brain 1 hr after [18F]-4 injection into estrogen-primed immature rats at low dose; summary of the method: as §2
[22] = biological target: T1, Progesterone receptor (Rattus norvegicus); assay: Tissue distribution in uterus/blood 1 hr after [18F]4 injection into estrogen-primed immature rats at low dose; summary of the method: as §2

Row | Compound | Injected dose/g [1] | Injected dose/g [2] | Injected dose/g [3] | Injected dose/g [4] | Injected dose/g [5] | uterus/muscle ratio [6] | uterus/blood ratio [7] | Injected dose/g [8] | uterus/muscle ratio [9] | Injected dose/g [10] | Injected dose/g [11] | Injected dose/g [12] | Injected dose/g [13] | Injected dose/g [14] | Injected dose/g [15] | Injected dose/g [16] | Injected dose/g [17] | Injected dose/g [18] | Injected dose/g [19] | Injected dose/g [20] | also measured
1 | CC(=O)[C@@]12O[C@](C)(c3ccc(F)cc3)O[C@@H]1CC1C3CCC4=CC(=O)CC[C@]4(C)C3CC[C@@]12C (some centres undefined) | 0.47% | 5.39% | 1.27% | 0.52% | 1.44% | 3.85 | 3.06 | 2.13% | 1.69 | 1.76% | 3.41% | 2.27% | 3.68% | 3.3% | 3.77% | 3.93% | 1.26% | 2.18% | 1.3% | 0.28% | Injected dose/g [21]: 0.57%; uterus/blood ratio [22]: 6.34
2 | C[C@@]1(c2ccc(F)cc2)O[C@@H]2CC3C4CCC5=CC(=O)CC[C@@H]5C4CC[C@]3(C)[C@]2(C(=O)CO)O1 (some centres undefined) | 0.26% | 3.78% | 0.86% | 0.28% | 0.6% | 8.2 | 3.69 | 3.86% | 2.42 | 0.62% | 4.25% | 1.57% | 2.66% | 4.06% | 2.76% | 2.8% | 0.54% | 1.28% | 0.6% | 0.1% | Injected dose/g [21]: 0.39%; uterus/blood ratio [22]: 14.5
